This note sets out measurements from the RNAGym collection of RNA variant scans (doi:10.1126/science.aae0568).

The labels stand for the following.
B1: tRNA (parent)
chain: GUUCCGUUGGCGUAAUGGUAACGCGUCUCCCUCCUAAGGAGAAGACUGCGGGUUCGAGUCCCGUACGGAACG

This sample holds only a part of the variants without activity. A value given as a limit tells only on which side of the number the result lay.

This series covers variants of B1. Put plainly: yeast fitness relative to wild type (ratio to wild type); higher = fitter; tRNA-Arg(CCU), competitive growth, 37 C, YPD. The procedure, abridged:
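Changes in genotype frequencies gave Darwinian fitness relative to wild type. Frequencies were read by 100-nucleotide paired-end sequencing of gene amplicons before and after pooled Saccharomyces cerevisiae strains, carrying tRNA-Arg(CCU) gene variants at the native locus, were competed in YPD at 37°C for 24 hours in six replicates. A genotype was kept only with ≥ 100 starting reads, and estimates < 0.5 were set to 0.5.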
For the variant GUUCCGUUGGCGUAAUGGUAACGCGUCACCCUCCUACGGAGAAGACUGCGGGUUCGAGUCGCGUACGUAACG [U28A A37C C61G G68U], the yeast fitness is at most 0.5.
Next, GUUCCGUUGGCGUAAUGGUAACGCGUUUCCCUCCUAAAGAGAAGACUGCGGGUUCGAGUCCCGUACGGUACG [C27U G38A A69U]: 0.667; GUUCCGUUGGCGUAAUGGUAACGCGUUGCCCUCCUAAGGCGAAGACUGCGGGUUCGAGUCCCGUACGGCACG [C27U U28G A40C A69C]: 0.607; GUUCCGUUGGCGUAAUGGUAACGCGUCACCCUCCUAAGGGGAAGACUGCGGGUUCGAGUCCCGUUUGGAACG [U28A A40G A65U C66U]: at most 0.5.
Next, GUUCCGUUGGCGUAAUGGUAACGCGUUGCCCUCCUAAGGAGUAGACUGCGGGUUCGAGUCCCGUACGGAACG [C27U U28G A42U]: 0.535; GUUCCGUUGGCGUAAUGGUAACGCGUUUCCCUCCUAAGGAGAAGACUCCGGGUUCGAGUCCCGUACGGAACG [C27U G48C]: 0.958; GUUCCGUUGGCGUAAUGGUAACGCGUUUCCCUCCUAAGGAGAAGACUGCGGGUUCCAGUCCCGUACGGAACG [C27U G56C]: 0.595.
Take GUUCCGUUGGCGUAAUGGUAACGCGUUUCCCUCCUAAGGAGAAGACUGCGGGUUCAAGUCCCGUACGGAACG [C27U G56A]: the yeast fitness was found to be 0.998.
The figure for GUUCCGUUGGCGUAAUGGUAACGCGUUUCCCUCCCAAGGAGACGACUGCGGGUUCGAGUCCCGUACGGUACG [C27U U35C A43C A69U] is 0.62; for GUUCCGUUGGCGUAAUGGUAACGCGUUUCCCUCCUAACGAGAAGACUGCGGGUUCGAGUCCCGUACAGAACG [C27U G38C G67A] it is at most 0.5; for GUUCCGUUGGCGUAAUGGUAACGCGUUUCCCUCCUAAGGAGAAAACUGCGGAUUCGCGUCCCGUACGGAACG [C27U G44A G52A A57C] it is 0.538.
GUUCCGUUGGCGUAAUGGUAACGCGUUUCCCCCCUAAGGAGAAGACUGCGGGUUCGAGUCCCGUUCGGACCG [C27U U32C A65U A70C]: the yeast fitness was at most 0.5.
Consider GUUCCGUUGGCGUAAUGGUAACGCGUUUCCCUCCUAAGCAGAAGACUGCGGAUUCAAGUCCCGUACGGAACG [C27U G39C G52A G56A], for which the yeast fitness turned out to be 0.559.
Next, GUUCCGUUGGCGUAAUGGUAACGCGUUUCCCUCCUAAGGAGAAGACUAUGGGUUCGAGUCCCGUACAGAACG [C27U G48A C49U G67A]: 0.674.
Next, GUUCCGUUGGCGUAAUGGUAACGCGUUGCCCUCCUAAGGCGAAGAAUGUGGGUUCGAGUCCCGUACGGAUCG [C27U U28G A40C C46A C49U A70U]: 0.695.
As for GUUCCGUUGGCGUAAUGGUAACGCGUUUCCCUCCUAAGGAGAAGACUGCGGGUUCGAGGCCCGUACGGAACG [C27U U59G], the yeast fitness was determined as 0.823.
Take GUUCCGUUGGCGUAAUGGUAACGCGUUUCCCUCCUAAGGAAAAGACCGCGGGUUCGAGUCCCGUACGGAACG [C27U G41A U47C]: the yeast fitness was found to be 1.08.
Next, GUUCCGUUGGCGUAAUGGUAACGCGUUUCCCUCCUAAGGAGAAGACUGCGGGAUCGAGUCCCGUACAGAACG [C27U U53A G67A]: at most 0.5.
The figure for GUUCCGUUGGCGUAAUGGUAACGCGUCACCCUCCUACGGAGAAGACUGCGGGUUCGAGUCGCGUACGGAACG [U28A A37C C61G] is at most 0.5; for GUUCCGUUGGCGUAAUGGUAACGCGUUACCCACUUCAGGAGAAGACUGCGGGUUAGAGUCCCGUCCGGACCG [C27U U28A U32A C34U A36C C55A A65C A70C] it is at most 0.5.
Consider GUUCCGUUGGCGUAAUGGUAACGCGUUUCCCUCCUAAGGAGAAGACUGCGGGUUCGAGUCCCGUACAGUACG [C27U G67A A69U], for which the yeast fitness was found to be 0.692.
Next, GUUCCGUUGGCGUAAUGGUAACGCGUUUCCCUCCUAAAGAGAAGACUGCGGGUUCGAGUCCCGUACGCAACG [C27U G38A G68C]: at most 0.5; GUUCCGUUGGCGUAAUGGUAACGCGUCACCCUCCUAGGGAGAAGACUGCGGGUUCGAGUCCCGUACGGAACG [U28A A37G]: 0.658; GUUCCGUUGGCGUAAUGGUAACGCGUCACCCUCCUACGGAGAAGACUGCGGGUUCGAGUCCCGUACGGAACG [U28A A37C]: 0.657.
The figure for GUUCCGUUGGCGUAAUGGUAACGCGUUACCCACUUCAGGAGAAGACUGCGGGUUAGAGUCCCGUACGGAACG [C27U U28A U32A C34U A36C C55A] is 0.543; for GUUCCGUUGGCGUAAUGGUAACGCGUUUCCCUCCUAAGGAGAAGACUGCGGGUUCGAGUCCCGCACGGAACG [C27U U64C] it is 0.969; for GUUCCGUUGGCGUAAUGGUAACGCGUUUCCCUCCUAAGGAGAAGACUGCGCGUUAGAGUCCCGUACGGAACG [C27U G51C C55A] it is at most 0.5.
In the case of GUUCCGUUGGCGUAAUGGUAACGCGUUUCCCUCCUAAGGAGAAGACUGCGGGCUCGAGUCCCGUACGGAACG [C27U U53C], the yeast fitness was determined as 0.617.
The figure for GUUCCGUUGGCGUAAUGGUAACGCGUUUCCCUCCUAAGGAGAAGACUGCGAGUUCGAGUCCCGAACGGGACG [C27U G51A U64A A69G] is at most 0.5; for GUUCCGUUGGCGUAAUGGUAACGCGUUUCCCUCCUAAGGACAAGACUGCGGGUUCGAGUCGCGUACGGAACG [C27U G41C C61G] it is at most 0.5.
Regarding GUUCCGUUGGCGUAAUGGUAACGCGUUUCCCUCCUAAGGAGAAGACUGCAGGUUCGAGUCCCGUACGGAACG [C27U G50A], the yeast fitness was found to be 0.991.
Next, GUUCCGUUGGCGUAAUGGUAACGCGUUUCCCUCCUAACGAGAAGACUGCGGGUUCGAGUCCCGUACGGUACG [C27U G38C A69U]: at most 0.5.
The figure for GUUCCGUUGGCGUAAUGGUAACGCGUUUCCCUCCUAAGGAGAAGACUGCGGGUUCGAAUCCCGUACGGAGCG [C27U G58A A70G] is 0.753; for GUUCCGUUGGCGUAAUGGUAACGCGUUUCCCUCCUAAGGAGAAGACUGCGCGUUAGAGUACCGUACGGAACG [C27U G51C C55A C60A] it is at most 0.5; for GUUCCGUUGGCGUAAUGGUAACGCGUUUCCCCCCUAAGGAGAAGACUGCGGGUUCGAGUCCGGUACGGAACG [C27U U32C C62G] it is at most 0.5.
With GUUCCGUUGGCGUAAUGGUAACGCGUUACCCUCCUAGGGAGAAGACUGCGGGUUCGCCUCCCGUACGGAACG [C27U U28A A37G A57C G58C], the yeast fitness is 1.
The figure for GUUCCGUUGGCGUAAUGGUAACGCGUUUCCCUCCAAAGGAGAAGACUGCGGGUUCGAGUCCCGUACGGAACG [C27U U35A] is 0.771; for GUUCCGUUGGCGUAAUGGUAACGCGUCACCCUCCUCAGGAGAAGACUGCGGGUUCGAGUCCCGUACGGAACG [U28A A36C] it is 0.511.
